Test system: MS2 coat protein
Assay: apparent Kd, MS2 coat protein; higher = weaker binding; RNA-MaP array; FMN 200 µM where present
Summary of the method: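 The apparent Kd is reported as the median of filtered per-cluster binding-curve fits. To get these curves, designs transcribed by stalled E. coli RNA polymerase on Illumina sequencing-chip clusters were titrated with SNAP-549-labelled MS2 coat protein from 0.7 or 1.5 nM, doubling to 3 µM. Titrations were run without and then with constant ligand in 100 mM Tris-HCl pH 7.5, 80 mM KCl, 4 mM MgCl2, BSA, DTT, yeast tRNA and Tween-20, and green signal was normalised to red-channel RNA signal and control-cluster median Fmax.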

[1] = designed as: ON switch for flavin mononucleotide, no ligand
[2] = ligand present: flavin mononucleotide, designed as: ON switch for flavin mononucleotide
[3] = designed as: OFF switch for flavin mononucleotide, no ligand
[4] = ligand present: flavin mononucleotide, designed as: OFF switch for flavin mononucleotide

Sequence | apparent Kd [1] [µM] | apparent Kd [2] [µM] | apparent Kd [3] [µM] | apparent Kd [4] [µM]
AAACACAGACAUGAGGAUCACCCAUGUUAUGAAGAUACUGGGAGAAGGGCGAUUGCAAAGCAAUCGCAGGAUAUUCGUAUUGUG | 0.0312 | 0.011 | – | –
AAAAGACAUGAGGAUCACCCAUGUUAAGACGUGGGAGGAUAUGUAUGGAAAACAUGCUGUACAGAAGGCCCGUGUC | 0.0538 | 0.0197 | – | –
UGCGUCUAGACAGGAUAUCAAGGACGCCUACAUGAGGAUCACCCAUGUCGGCGGAGCAGCUCCGUUGAGAAGGGUCAUCGCAAC | 0.0665 | 0.0242 | – | –
AGGAAGUGAGGAUAUGCUGCUCGUCACUUGCGUGAUGAGUAGCAGAAGGCACAUGAGGAUCACCCAUGUAAAGA | – | – | 0.0402 | 0.0551
CAGCCCUGAGGAUAUCCAUCCUUGUACAUGAGGAUCACCCAUGUUUUCCUCUGGGCUUUCGGAGAAGGCAGGUAUC | – | – | 0.0744 | 0.0685
GGGUACAUCGGAGGAUAUCAUGUAAAUACAUGAGGAUCACCCAUGUCGAUUGAGACAUCGGAGAUUGAGAAGGCCGAUGUACCG | 0.0745 | 0.534 | – | –
GGAUCCAACACAGGAUAUGCUGGACUUUGUCCAGCAGAAGGGUGAAGGACAUGAGGAUCACCCAUGUGGAUCCAUAUAUUUAAU | 0.324 | 0.0278 | – | –
AUGCUUUUUGUAGGAUAUACAUUUUGUACGUAUGUAGAAGGACAUGAGGAUCACCCAUGUAAAUUAUUAUUAAAUAUCAUACUU | – | – | 0.0458 | 0.0318
CUAACACAUGAGGAUCACCCAUGUUAGGAUAUUAGUACUAUUUACCACAUAAUGGCACUGAGAAGGAGCGGGUA | – | – | 0.0293 | 0.0313
ACAUGAGGAUCACCCAUGUAGAAUGAAGAAGGAUGUUACUUGAGACUCACCCAUGUACAUAGGACAUAGGAUAUUCUAAUAAUU | 0.0101 | 0.00783 | – | –
AUCAAGUGAGGAUAUGAUUAUACAACAAACUAACAUCUACAUCAGAAGGCACAUGAGGAUCACCCAUGUUUGUC | – | – | 0.0181 | 0.0166
AAUUUACAGCUAGGAUAUACAUGAGGAUCACCCAUGUAAUCAUAUGAUAUUUUUUUUGUAUGAGUGUAGAAGGAGCAAAUAAAA | – | – | 0.00938 | 0.00869
ACGAAGAAACAGAAGGGUAAAUUAGUUAAUUAUUAUUUGGUUAUGCACUACAGGAUAUGUAUAACAUGAGGAUCACCCAUGUAC | 0.0872 | 0.0535 | – | –
GUAGCAAUCGGAGGAUAUUCAUAGCCGAAAGGCACAUGAGGAUCACCCAUGUGGCGAAAGCCUUGGGAGAAGGCCGAUUGCUAC | 0.324 | 0.018 | – | –
CGAGCUGCUGUGAGGAUAUACCUAUGGGUGCGUGGGUAGAAGGCACAUGAGGAUCACCCAUGUCCUGCAGCUCG | – | – | 0.255 | 0.344
GAGAUGUGAGGAUAUCUAGACCGCGGAAGAGCUGCGGUCCGAGAGAAGGCACAUGAGGAUCACCCAUGUGAUGA | – | – | 0.0462 | 0.145
UCAUAAUUGAUCCUAUUUACCAACAUGAGGAUCACCCAUGUGCAGGAUAUGCUAAAGAUAGAUAAGCAGAAGGGCAAAUACAUA | – | – | 0.162 | 0.756
UUCGUGCAGCUUAGCUGUACGCGUACAUGAGGAUCACCCAUGUAGGAUAUGGUAGGCAAAGCUUACUAGAAGGAUAUAGUGAUC | – | – | 0.129 | 0.144
AAACAUGUCCGAGGAUAUCUGGAAACAUUUUCAAGAGAAGGCGGACAUGAGGAUCACCCAUGUCUCUCCUCAUCAAGUACAAAU | – | – | 0.00733 | 0.0463
UCAUUUAUUACAGGAUAUGUUAGUAUACAGUUGUUUGGUUAUUACAUAUUAACAGAAGGGUAGAACAUGAGGAUCACCCAUGUA | 0.0957 | 0.0523 | – | –
AUAUCCUUUUUAUACAUGAGGAUCACCCAUGUUUUUCUUACGUAGGAUAUCGUUGUUUUUUUUUACGAGAAGGACGUAGAAUGU | 0.0236 | 0.0239 | – | –
GGCUACAUCGGAGGAUAUCAUGUAAAUACAUGAGGAUCACCCAUGUCGAUGGAGACAUCGGAGAUUGAGAAGGCCGAUGUACCG | 0.182 | 0.00849 | – | –
AAAUCACAUGAGGAUCACCCAUGUGAGGAUAUGAUACUAUGUACUUCGGUACAUAGUAUCAGAAGGCAUGUGGA | – | – | 0.032 | 0.0368
AUAUCCUAGAUAGGAUAUACUGAGGUUGAAUGGGUAGAAGGAUCGUUAGGGAAGACUACAUGAGGAUCACCCAUGUUGUUUAUU | 0.116 | 0.0929 | – | –
GAAGAUGGUGAGGAUAUCAUUAACCACAUCGGAUGAGAAGGUACCACAUGAGGAUCACCCAUGUACAUAUUACU | – | – | 0.0224 | 0.0229
AAGAAAGAAACGCAGGAUAUGCAAAACAAAACAUGAGGAUCACCCAUGUCUUACUUACAAACAAAGCAGAAGGGCGAAAGAAAGAA | 0.0201 | 0.0132 | – | –
UUUAUUUCGGCAGGAUAUACAUGUAUAUAUAUUUCUUUAUAUCUUAUUACAUGAGGAUCACCCAUGUAGAAGGGCCUUCUUCUC | – | – | 0.0551 | 0.0493
GCCUUAUCGGUCAGGAUAUACACCCGUUAGUUGUUGUAGAAGGGACAUGAGGAUCACCCAUGUACAUUACAUUG | – | – | 0.0228 | 0.06

Sequence | apparent Kd [1] [µM] | apparent Kd [2] [µM] | apparent Kd [3] [µM] | apparent Kd [4] [µM]
CUAUGCGGAAUAGGAUAUUCGCUCAUGAGGAUAGAAGAAGGGUUACAUGAGGAUCACCCAUGUAUGCACAUGAGGAUCCCUUAG | – | – | 0.134 | 0.15
GGUCGGAGCAGAGGAUAUUACAUGAGGAUCACCCAUGUAUGAACCAAUAGCUGGAAACAGCAAUGUAAGAAGGCUGCUCCGACA | – | – | 0.0135 | 0.173
AAUUAUAUACAGAAGGAGUUAUUUUGAGGAUUACUAGGAUAUGUUCACAUGAGGAUCACCCAUGUCAUAUUGGGAUUUAUUAUU | – | – | 0.0195 | 0.0267
UUUUAACAUGAGGAUCACCCAUGUGAGGAUAUCGAAAUUUAUAUUUAUAUUAAUAUUUCGAGAAGGCACAUUUU | – | – | 0.195 | 0.191
GCAGGCUUCGAGAAGGACAUGAGGAUCACCCAUGUGCGUGUGAAGCAGCCGUGAGGCUGCAUCAUGUAGGAUAUCGGAGUCUGA | – | – | 0.0745 | 0.5
AUUGUAAUGUCAGGAUAUAUUAUUUUUUACAUAGUAGAAGGGAUAAUUAUACUCAUGUACAUGAGGAUCACCCAUGUUAAAUAU | 0.0588 | 0.0248 | – | –
ACCGUGUCAGGAUAUCCUGCUGUGCGGAAUCUGUAUUCACGGGAGAAGGGACAUGAGGAUCACCCAUGUUUGAG | – | – | 0.0196 | 0.0186
AAGCCUAAUGAGAAGGUGUGUAUAAAUUAUAUACAAGGAUAUCGGUCAAGCAUGAAAACAUGAGGAUCACCCAUGUUAAGGCUU | 0.00582 | 0.00551 | – | –
GCCUCACAUGAGGAUCACCCAUGUCAGGAUAUCUCGUGCGCAGUAAUUAUCUGGCUAAAGAGAAGGGACAUUAA | – | – | 0.047 | 0.099
GGAUAGGACAGAGGAUAUACGUGCUAGAGAUACUAGCAAAAUUUCCUCACAUGAGGAUCACCCAUGUAGAAGGCUGUCCUAUUG | – | – | 0.0156 | 0.46
GUCAGUCGAGGAUAUACGAUCGUGCUUCGGCACGUAAGAUCACAUGAGGAUCACCCAUGUAGAAGGCGACUGAC | – | – | 0.0325 | 0.257
GGGUACAUCGGAGGAUAUCAUGUAGACACAUGAGGAUCACCCAUGUCGAUGGAGACAUCGGAGAUUGAGAAGGCCGAUGUACCG | 0.435 | 0.0239 | – | –
GUCAGCUCGUGAGGAUAUACAACACUGCUUCGGCAGUGUAUUCAGAUCACAUGAGGAUCACCCAUGUAGAAGGCACGAGCUGAU | – | – | 0.0128 | 0.206
GGAUAGGACAGAGGAUAUCCGUGCUAGAGAUACUAGCAAAAUUUCCUCACAUGAGGAUCACCCAUGUAGAAGGCUGUCCUAUCG | – | – | 0.00598 | 0.0117
GUAGCUAUCGGAGGAUAUUCAUACCGGAUACGGACAUGAGGAUCACCCAUGUGCCGAAAGGCUUGGGAGAAGGCCGAUAGCUAC | 0.108 | 0.0169 | – | –
AACCCUUGUGUUAGGAUAUGUCACUACCAUAUGCGACAGAAGGAACAUGAGGAUCACCCAUGUGAGUUAGCCAA | – | – | 0.0428 | 0.0911
CGACAGUACACAGGAUAUCCUCGACUUUGUCGAGGAGAAGGGUGUAAACAUGAGGAUCACCCAUGUAUACUGUCGAAAUAUAAU | 0.35 | 0.0387 | – | –
CGCUACGUUUCGUAGCAGUGUCAUCGAGAAGGCCCUGACAUGAGGAUCACCCAUGUUAAAACACAGGAGGAUAUCGAUGAUACA | 0.00439 | 0.00456 | – | –
UUAAAUCAUGUAGGAUAUGCAUGGCGAAGCUACGCAGAAGGACAUGAGGAUCACCCAUGUUAAAGCUACCGGAUACGGUGGCAA | – | – | 0.109 | 0.195
CCUGGAUCAUGAGGAUAUGGUACCUUAUUGGUACCAGAAGGCAUGUCUCUUGACAUGAGGAUCACCCAUGUAAUAAAUUCCAGG | 0.841 | 0.114 | – | –
CUUUUGUGAGGAUAUCAGUAGUAUAAAAUUAAAAUUACUACUGAGAAGGCACAUGAGGAUCACCCAUGUUCCUC | – | – | 0.0352 | 0.201
GCAUGGAAAGUGAGGAUAUACCACUGGAUACAGUGGUAGAAGGCACAUGAGGAUCACCCAUGUCUCUACCAUGC | – | – | 0.0136 | 0.0308
CAAAUUGCAGGAUAUACUGGGCCAGAGCCAUCGUGUAUUCCACAUGAGGAUCACCCAUGUAGAAGGGCACGUAC | – | – | 0.0272 | 0.0991
CGCUAGUCAGGAUAUACGCACAUGUCACCAGACGUGAAGGGACAUGAGGAUCACCCAUGUAGAAGGGACUAGCC | – | – | 0.0985 | 0.246
CGUGCACAUGAGGAUCACCCAUGUCGUCGCGAUCAAGGAUAUGAAAGCAGCGUUAUGUUAUCAGAAGGUGAACCUC | 0.0281 | 0.0219 | – | –
GGGUACAUCGGAGGAUAUCAUGUUAAUACAUGAGGAUCACCCAUGUCGAUGGAGACAUCGGAGAUUGAGAAGGCCGAUGUACCG | 0.322 | 0.0114 | – | –
GUGAUCUGAGUGAGGAUAUCCUUUAAGUAAUUGCAGGAGAAGGCACAUGAGGAUCACCCAUGUACAUCUUCGCG | – | – | 0.0361 | 0.119

From the EternaBench riboswitch data
